Series [1] deals with HepG2. Put plainly: Cytotoxicity against human HepG2 cells after 48 hrs by WST-8 assay. Format: cell-based. The conditions noted are these: hepg2, 48 h. On the technique in general: Tetrazolium dyes change colour on reduction, which living cells bring about.
The test system of series [2] is Enterococcus faecalis. Put plainly: Antibacterial activity against Enterococcus faecalis ATCC 29212 after 20 hrs by broth microdilution method. Format: functional. Particulars: ATCC 29212, 20 h. The essentials: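 MIC by NCCLS broth microdilution in cation-adjusted Mueller-Hinton broth with serial 2-fold compound dilutions. Inoculum 5 × 10^4 CFU per strain in 0.1 mL. Incubated 35 °C for 20 h before scoring.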
A general note: Broth dilution looks for growth in wells or tubes with falling amounts of substance.

For series [3], the system named is Enterococcus faecium. As to the kind of experiment: Antibacterial activity against Enterococcus faecium ATCC 19434 after 20 hrs by broth microdilution method. Format: functional. The conditions noted are these: ATCC 19434, 20 h. The essentials:
(§1)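 MIC by broth microdilution following NCCLS guidance in cation-adjusted Mueller-Hinton broth. Compounds tested as serial 2-fold dilutions, tested up to 64 μg/mL. Each well inoculated with 5 × 10^4 CFU of the strain in 0.1 mL. Incubation at 35 °C for 20 h, after which the MIC was scored.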

In series [4] the test system is Staphylococcus aureus. Put plainly: Antibacterial activity against methicillin-resistant Staphylococcus aureus SR3637 after 20 hrs by broth microdilution method. Format: functional. The conditions noted are these: SR3637, 20 h. The essentials: as §1
For series [5], the system named is Enterococcus faecium. As to the kind of experiment: Antibacterial activity against vancomycin-resistant Enterococcus faecium SR7917 after 20 hrs by broth microdilution method. Format: functional. The conditions noted are these: SR7917, 20 h. In outline:
as §1

Series [6] concerns Enterococcus faecalis. As to the kind of experiment: Antibacterial activity against vancomycin-resistant Enterococcus faecalis SR7914 after 20 hrs by broth microdilution method. Format: functional. The conditions noted are these: SR7914, 20 h. The essentials: as §1
The test system of series [7] is Staphylococcus aureus. Put plainly: Antibacterial activity against methicillin-susceptible Staphylococcus aureus ATCC 29213 after 20 hrs by broth microdilution method. Format: functional. The conditions noted are these: ATCC 29213, 20 h. In outline:
as §1

Series [8] addresses T1, Phospho-N-acetylmuramoyl-pentapeptide-transferase (Bacillus subtilis (strain 168), UniProt Q03521).
T1 sequence (Q03521 whole entry): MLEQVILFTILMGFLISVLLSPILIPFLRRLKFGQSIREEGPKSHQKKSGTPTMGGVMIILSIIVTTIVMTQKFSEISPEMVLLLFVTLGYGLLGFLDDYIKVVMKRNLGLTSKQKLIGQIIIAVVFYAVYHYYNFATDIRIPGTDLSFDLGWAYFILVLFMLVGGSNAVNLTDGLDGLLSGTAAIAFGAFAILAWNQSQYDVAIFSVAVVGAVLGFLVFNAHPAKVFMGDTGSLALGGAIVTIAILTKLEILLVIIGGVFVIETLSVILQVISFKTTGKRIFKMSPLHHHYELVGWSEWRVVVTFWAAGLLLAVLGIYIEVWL
As to the kind of experiment: Inhibition of purified Bacillus subtilis MraY assessed as incorporation of MurNAc-[14C]pentapeptide into lipid 1 after 30 mins. In outline: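 Purified B. subtilis MraY. Final mix: 100 mM Tris-HCl pH 7.5, 40 mM MgCl2, 1.1 mM C55-P, 250 mM NaCl, 0.25 mM UDP-MurNAc-[14C]pentapeptide (337 Bq), 8.4 mM N-lauroyl sarcosine. Incubated 30 min at 37 °C. Substrate and lipid I separated by silica TLC and quantified by radioactivity scanning. IC50 calculated relative to an inhibitor-free control.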

≈ marks a conversion by molar mass, not a printed value.

As for `CC(C)[C@H](NC(=O)N[C@H](C(=O)N[C@@H](CCCCCCCc1ccc(-c2ccccc2)cc1)C(=O)NCCCN[C@H](C(=O)O)[C@H](O[C@@H]1O[C@H](CN)[C@@H](O)[C@H]1O)C1O[C@@H](n2ccc(=O)[nH]c2=O)[C@H](O)[C@@H]1O)[C@@H]1CCNC(=N)N1)C(=O)O` (single isomer, unassigned), in series [1], the Activity result is given as “Non-toxic”. Also, the MIC (as a rule, the smallest concentration in the dilution series that meets the test's criterion for growth inhibition) in series [2] came out at 4 µg/mL (≈ 3.6 µM); in series [3] it was 4 µg/mL (≈ 3.6 µM); in series [4], 4 µg/mL (≈ 3.6 µM); in series [5], 8 µg/mL (≈ 7.21 µM); in series [6], 16 µg/mL (≈ 14.4 µM); in series [7] it was 4 µg/mL (≈ 3.6 µM).

Regarding `CCCCCCCCCCCCCCC[C@H](NC(=O)[C@@H](NC(=O)N[C@H](C(=O)O)C(C)C)[C@@H]1CCN=C(N)N1)C(=O)NCCCN[C@H](C(=O)O)[C@H](O[C@@H]1O[C@H](CN)[C@@H](O)[C@H]1O)C1O[C@@H](n2ccc(=O)[nH]c2=O)[C@H](O)[C@@H]1O` (single isomer, unassigned), the Activity result in series [1] is “Non-toxic”. Also, the MIC in series [2] is 4 µg/mL (≈ 3.74 µM); in series [3], 4 µg/mL (≈ 3.74 µM); in series [4] it was 4 µg/mL (≈ 3.74 µM); in series [5], 2 µg/mL (≈ 1.87 µM); in series [6] it was 4 µg/mL (≈ 3.74 µM); in series [7] it was 2 µg/mL (≈ 1.87 µM). The concentration for half-maximal inhibition (IC50) (commonly the concentration at which inhibition is half-maximal) in series [8] came to 330 nM.

For the compound `CCCCCCOc1ccc(-c2ccc([C@H](NC(=O)[C@@H](NC(=O)N[C@H](C(=O)O)C(C)C)[C@@H]3CCNC(=N)N3)C(=O)NCCCN[C@H](C(=O)O)[C@H](O[C@@H]3O[C@H](CN)[C@@H](O)[C@H]3O)C3O[C@@H](n4ccc(=O)[nH]c4=O)[C@H](O)[C@@H]3O)cc2)cc1` (single isomer, unassigned), the Activity result in series [1] was “Non-toxic”. The MIC is 8 µg/mL (≈ 7.19 µM) in series [2]; 4 µg/mL (≈ 3.6 µM) in series [3]; 8 µg/mL (≈ 7.19 µM) in series [4]; 4 µg/mL (≈ 3.6 µM) in series [5]; 8 µg/mL (≈ 7.19 µM) in series [6]; 4 µg/mL (≈ 3.6 µM) in series [7].

For the compound `CN[C@H](CC(C)C)C(=O)N[C@H]1C(=O)N[C@@H](CC(N)=O)C(=O)N[C@H]2C(=O)N[C@H]3C(=O)N[C@H](C(=O)N[C@H](C(=O)O)c4cc(O)cc(O)c4-c4cc3ccc4O)[C@H](O)c3ccc(c(Cl)c3)Oc3cc2cc(c3O[C@@H]2O[C@H](CO)[C@@H](O)[C@H](O)[C@H]2O[C@H]2C[C@](C)(N)[C@H](O)[C@H](C)O2)Oc2ccc(cc2Cl)[C@H]1O` [VANCOMYCIN], the minimum inhibitory concentration (MIC) in series [2] was 1 µg/mL (≈ 0.69 µM); in series [5], > 64 µg/mL; in series [6] it was > 64 µg/mL.

As for `CC(C)C[C@H](NC(=O)[C@@H](NC(=O)N[C@H](C(=O)O)C(C)C)[C@@H]1CCNC(=N)N1)C(=O)NCCCN[C@H](C(=O)O)[C@H](O[C@@H]1O[C@H](CN)[C@@H](O)[C@H]1O)[C@H]1O[C@@H](n2ccc(=O)[nH]c2=O)[C@H](O)[C@@H]1O` [MURAMYCIN D2], the MIC in series [2], in series [3], in series [4], in series [5], in series [6] and in series [7] was > 64 µg/mL in each case. Besides, the half-inhibitory concentration (IC50) in series [8] came out at 10 nM.

For the compound `CCCCCCCCCCCCN[C@H](C(=O)O)[C@H](O[C@@H]1O[C@H](CN)[C@@H](O)[C@H]1O)[C@H]1O[C@@H](n2ccc(=O)[nH]c2=O)[C@H](O)[C@@H]1O`, the MIC in series [2] is 32 µg/mL (≈ 51.9 µM); in series [3], 64 µg/mL (≈ 104 µM); in series [4], > 64 µg/mL; in series [5], 64 µg/mL (≈ 104 µM); in series [6] it was 64 µg/mL (≈ 104 µM); in series [7], > 64 µg/mL. Also, the IC50 in series [8] came to 5000 nM.

As for `CC(C)C[C@@H](NC(=O)[C@@H](NC(=O)N[C@H](C(=O)O)C(C)C)[C@@H]1CCN=C(N)N1)C(=O)NCCCN[C@H](C(=O)O)[C@H](O[C@@H]1O[C@H](CN)[C@@H](O)[C@H]1O)C1O[C@@H](n2ccc(=O)[nH]c2=O)[C@H](O)[C@@H]1O` (single isomer, unassigned), the minimal inhibitory concentration (MIC) in series [2], in series [3], in series [4], in series [5], in series [6] and in series [7] was > 64 µg/mL throughout. In addition, in series [8], the 50% inhibitory concentration (IC50) is 90 nM.

On to `CCCCOc1ccc(-c2ccc(CC[C@H](NC(=O)[C@@H](NC(=O)N[C@H](C(=O)O)C(C)C)[C@@H]3CCNC(=N)N3)C(=O)NCCCN[C@H](C(=O)O)[C@H](O[C@@H]3O[C@H](CN)[C@@H](O)[C@H]3O)C3O[C@@H](n4ccc(=O)[nH]c4=O)[C@H](O)[C@@H]3O)cc2)cc1` (single isomer, unassigned), for which the Activity result in series [1] is recorded as “Non-toxic”. In addition, the minimum inhibitory concentration (MIC) in series [2] is 16 µg/mL (≈ 14.4 µM); in series [3], 16 µg/mL (≈ 14.4 µM); in series [4], 32 µg/mL (≈ 28.8 µM); in series [5], 32 µg/mL (≈ 28.8 µM); in series [6], 64 µg/mL (≈ 57.5 µM); in series [7], 16 µg/mL (≈ 14.4 µM).

As to `CC(C)[C@H](NC(=O)N[C@H](C(=O)N[C@H](CCCCCCCc1ccc(-c2ccccc2)cc1)C(=O)NCCCN[C@H](C(=O)O)[C@H](O[C@@H]1O[C@H](CN)[C@@H](O)[C@H]1O)C1O[C@@H](n2ccc(=O)[nH]c2=O)[C@H](O)[C@@H]1O)[C@@H]1CCNC(=N)N1)C(=O)O` (single isomer, unassigned), the Activity entry in series [1] is listed as “Non-toxic”. For the same compound, the MIC in series [2] came out at 8 µg/mL (≈ 7.21 µM); in series [3] it was 4 µg/mL (≈ 3.6 µM); in series [4] it was 16 µg/mL (≈ 14.4 µM); in series [5], 4 µg/mL (≈ 3.6 µM); in series [6], 16 µg/mL (≈ 14.4 µM); in series [7], 8 µg/mL (≈ 7.21 µM).

In the case of `CCCCCCOc1ccc(-c2ccc([C@@H](NC(=O)[C@@H](NC(=O)N[C@H](C(=O)O)C(C)C)[C@@H]3CCNC(=N)N3)C(=O)NCCCN[C@H](C(=O)O)[C@H](O[C@@H]3O[C@H](CN)[C@@H](O)[C@H]3O)C3O[C@@H](n4ccc(=O)[nH]c4=O)[C@H](O)[C@@H]3O)cc2)cc1` (single isomer, unassigned), the Activity result in series [1] is “Non-toxic”. Further, the minimal inhibitory concentration (MIC) in series [2] worked out at 16 µg/mL (≈ 14.4 µM); in series [3] it was 4 µg/mL (≈ 3.6 µM); in series [4], 16 µg/mL (≈ 14.4 µM); in series [5], 8 µg/mL (≈ 7.19 µM); in series [6] it was 16 µg/mL (≈ 14.4 µM); in series [7] it was 16 µg/mL (≈ 14.4 µM).

For `CCCCCCCCCCCCCCC[C@@H](NC(=O)[C@@H](NC(=O)N[C@H](C(=O)O)C(C)C)[C@@H]1CCN=C(N)N1)C(=O)NCCCN[C@H](C(=O)O)[C@H](O[C@@H]1O[C@H](CN)[C@@H](O)[C@H]1O)C1O[C@@H](n2ccc(=O)[nH]c2=O)[C@H](O)[C@@H]1O` (single isomer, unassigned), the Activity result in series [1] is given as “Non-toxic”. The minimum inhibitory concentration (MIC) in series [2] came out at 2 µg/mL (≈ 1.87 µM); in series [3], 0.5 µg/mL (≈ 0.467 µM); in series [4] it was 4 µg/mL (≈ 3.74 µM); in series [5], 0.25 µg/mL (≈ 0.234 µM); in series [6], 4 µg/mL (≈ 3.74 µM); in series [7], 2 µg/mL (≈ 1.87 µM). Besides, the IC50 in series [8] was 740 nM.

Consider `CCCCOc1ccc(-c2ccc(CC[C@@H](NC(=O)[C@@H](NC(=O)N[C@H](C(=O)O)C(C)C)[C@@H]3CCNC(=N)N3)C(=O)NCCCN[C@H](C(=O)O)[C@H](O[C@@H]3O[C@H](CN)[C@@H](O)[C@H]3O)C3O[C@@H](n4ccc(=O)[nH]c4=O)[C@H](O)[C@@H]3O)cc2)cc1` (single isomer, unassigned), for which the Activity result in series [1] is “Non-toxic”. The minimum inhibitory concentration (MIC) in series [2] worked out at 32 µg/mL (≈ 28.8 µM); in series [3], 4 µg/mL (≈ 3.6 µM); in series [4], 64 µg/mL (≈ 57.5 µM); in series [5], 8 µg/mL (≈ 7.19 µM); in series [6], 64 µg/mL (≈ 57.5 µM); in series [7], 64 µg/mL (≈ 57.5 µM).

Values taken from ChEMBL document CHEMBL1777703, “Synthesis and Biological Evaluation of Muraymycin Analogues Active against Anti-Drug-Resistant Bacteria” (ACS Med Chem Lett, 2010).
